Laboratory results from ChEMBL document CHEMBL3627708, “A multifunctional, light-activated prochelator inhibits UVA-induced oxidative stress” (Bioorg Med Chem Lett, 2015).
The source made the active and inactive calls. The calls are words filed in the database; no cut-off is given here.

Columns and labels:
[1] = Cytotoxicity against human ARPE19 cells assessed as cell viability up to 100 uM after 24 hrs by Cell Titer Blue assay; format: cell-based; settings: arpe-19, 24 h
Method in brief: (§1)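 ARPE-19 cells incubated with compound for 24 h or extended to 72 h, doses up to 100 µM, then assessed for cytotoxicity.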

[2] = test system: ARPE-19; experiment: Cytoprotective activity in human ARPE19 cells assessed as reduction of UVA radiation-mediated cell death at 5 to 100 uM preincubated for 2 hrs followed by 40 mins UVA irradiation measured after 5 hrs by LDH release assay; format: functional, cell-based
Method in brief: (§2)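 ARPE-19 retinal pigment epithelial cells pre-treated 2 h with compound (5–100 µM range tested), then exposed to UVA for 40 min at 600 kJ/m2. Cell death read 5 h after irradiation; triplicate wells per treatment, normalized to cells treated with 2% Triton X-100.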

[3] = […] of Fe-dependent reactive oxygen species formation after 90 mins by H2DCF-DA-based fluorescence assay; format: physicochemical; settings: 1.5 h
Method in brief: (§3)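 H2DCF (20 µM) oxidation to DCF driven by 10 µM FeCl3, 10 µM NTA, 1 mM H2O2 and 1 mM ascorbate in PBS pH 7.4. Compound tested over a concentration range alongside trolox. Control wells hold Fe, NTA, H2O2 and ascorbate only. DCF read at ex 485/em 535 nm.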

[4] = Inhibition of Fe-dependent reactive oxygen species formation at 10 to 5000 uM after 90 mins by H2DCF-DA-based fluorescence assay; format: functional; method in brief: as §3
[5] = Inhibition of Fe-dependent reactive oxygen species formation at 10 to 200 uM irradiated with UVA for 15 secs measured after 1 hr by H2DCF-DA-based fluorescence assay; format: functional
Method in brief: (§4)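 H2DCF (20 µM) in PBS pH 7.4 with 10 µM FeCl3, 10 µM NTA, 1 mM ascorbic acid and 1 mM H2O2. Wells dosed with chelator or prochelator, the latter either irradiated (+) or not irradiated (−) with UVA. DCF fluorescence read at ex 485/em 535 nm. Background from wells with only H2DCF and buffer subtracted.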

[6] = test system: ARPE-19; experiment: Cytoprotective activity in human ARPE19 cells assessed as reduction of UVA radiation-mediated cell death at < 50 uM preincubated for 2 hrs followed by 40 mins UVA irradiation measured after 5 hrs by LDH release assay; format: functional, cell-based; method in brief: as §2
[7] = Inhibition of Fe-dependent reactive oxygen species formation at 200 uM after 1 hr by H2DCF-DA-based fluorescence assay in absence of UVA irradiation; format: functional; method in brief: as §4
[8] = Cytotoxicity against human ARPE19 cells assessed as cell viability at 75 to 100 uM after 72 hrs by Cell Titer Blue assay; format: cell-based; settings: arpe-19, 72 h; method in brief: as §1
[9] = Inhibition of Fe-dependent reactive oxygen species formation at 10 to 100 uM after 1 hr by H2DCF-DA-based fluorescence assay in absence of UVA irradiation; format: functional; method in brief: as §4
[10] = Metal chelating activity assessed as formation of compound-Fe3+ complex by measuring free calcein level at 10 uM irradiated with UVA for 15 secs measured after 1 hr by fluorescence-based microplate assay; format: physicochemical
Method in brief: (§5)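 Calcein competition in PBS: 2 µM calcein with 2 µM (NH4)2Fe(SO4)2, forming Fe3+(calcein) in situ. Compound added at 10 µM, with or without 15 s photolysis in a photoreactor (λmax 350 nm). Calcein emission recorded 1 h after photolysis; triplicate, SD.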

[11] = Cytotoxicity against human ARPE19 cells assessed as cell viability at <25 uM after 72 hrs by Cell Titer Blue assay; format: cell-based; settings: arpe-19, 72 h; method in brief: as §1
[12] = Photoconversion of the compound in PBS buffer assessed as time required to show HAPI peak at 50 uM irradiated with UVA for 75 secs by LC-MS analysis; format: physicochemical; settings: 75 s
Method in brief: (§6)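 Prochelator solutions analysed by LC-MS before and after UVA irradiation. New peaks identified by matching elution times and mass spectra to authentic umbelliferone and HAPI.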

[13] = Metal chelating activity assessed as formation of compound-Fe3+ complex by measuring free calcein level at 10 uM after 1 hr by fluorescence-based microplate assay in absence of UVA irradiation; format: physicochemical; method in brief: as §5
[14] = test system: ARPE-19; experiment: Cytoprotective activity in human ARPE19 cells assessed as reduction of UVA radiation-mediated cell death at 75 to 100 uM preincubated for 2 hrs followed by 40 mins UVA irradiation measured after 5 hrs by LDH release assay; format: functional, cell-based; method in brief: as §2
[15] = Photoconversion of the compound in PBS buffer assessed as time required to show umbelliferone peak at 50 uM irradiated with UVA for 75 secs by LC-MS analysis; format: physicochemical; settings: 75 s; method in brief: as §6
[16] = Inhibition of Fe-dependent reactive oxygen species formation after 1 hr by H2DCF-DA-based fluorescence assay; format: functional; method in brief: as §4

Structure (SMILES): O=c1ccc2ccc(O)cc2o1 [UMBELLIFERONE]
- Activity [1]: Non-toxic
- Activity [2]: inactive
- Activity [3]: Dose-dependent effect

Structure (SMILES): Cc1c(C)c2c(c(C)c1O)CCC(C)(C(=O)O)O2 (stereo not drawn)
- inhibition [4]: Active

Structure (SMILES): C/C(=N\NC(=O)c1ccncc1)c1ccccc1OC(=O)/C=C/c1ccc(O)cc1O
- inhibition [5]: Active
- Activity [1]: Non-toxic
- Activity [6]: Active
- inhibition [7]: Active
- Activity [8]: Toxic
- inhibition [9]: inactive
- Activity [10]: Active
- Activity [11]: Non-toxic
- Time [12]: 11.7 min
- Activity [13]: Not Active
- Activity [14]: inactive
- Time [15]: 8.3 min

Structure (SMILES): C/C(=N\NC(=O)c1ccncc1)c1ccccc1O
- inhibition [16]: Dose-dependent effect
- Activity [1]: Non-toxic
- Activity [8]: Toxic
- Activity [2]: Active
- Activity [10]: Active
- Activity [11]: Non-toxic
- Activity [13]: Active
